Assay [1] deals with ACE. Briefly: ACE-inhibitory kinetics. The class given is biochemical. The gist of the method: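 Reciprocal velocity was plotted against reciprocal HHL concentration (Lineweaver–Burk). Vmax came from the Y-axis intercept and Km from the X-axis intercept. The inhibition mode was assigned from the plot pattern. Runs were in triplicate.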
Assay [2] has as its system ACE. The note with it: cited from earlier work.

A word on the IC50: it is the point on the concentration scale where inhibition reaches its midpoint.

Like-named read-outs stand apart in the source and are kept apart here. No end group written: not given here.

In the case of KKCHFWPFPW [KKCHFWPFPW], the inhibition mode result with ACE [1] (Lineweaver–Burk, HHL 0.5, 1, 2 mM, peptide 0, 17.63, 35.26, 70.52, 105.78, 141.04, 176.3 μM, triplicate) is given as “competitive inhibition”. Further, the Km values entry with ACE [1] (Lineweaver–Burk, HHL 0.5, 1, 2 mM, peptide added vs control, triplicate) is “higher than that of the control”. The “inhibitor class (substrate-type, prodrug-type or true inhibitor)” value with ACE [1] (according to the Lineweaver–Burk plot) is given as “true inhibitor”.
As to MEGAQEAQGD, the IC50 with ACE [2] (peptide from sea cucumber, ref [38]) is 4.5 µM.
On to Tyr-Arg-Pro-Tyr, for which, in the assay with ACE [2] (peptide from bonito, ref [37]), the IC50 was 320 µM.
As for Val-Lys-Pro, in the assay with ACE [2] (peptide from freshwater clam, ref [39]), the concentration for half-maximal inhibition (IC50) is 3.7 µM.

The values are drawn from article PMC10979060 (Heliyon, 2024).
